The values below come from ChEMBL document CHEMBL3286385, “Novel 1-[4-(Aminosulfonyl)phenyl]-1H-1,2,4-triazole derivatives with remarkable selective COX-2 inhibition: design, synthesis, molecular docking, anti-inflammatory and ulcerogenicity studies” (Eur J Med Chem, 2014).

For data set [1], the system named is Rattus norvegicus. In words: Antiinflammatory activity against albino rat assessed as inhibition of carrageenan-induced paw edema at 0.28 mmol/kg, po administered 30 mins prior to carrageenan challenge measured after 1 hr relative to control. The class given is functional. In a few lines:
(§1)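 Adult male albino rats (120–140 g), in groups of four, were fasted 24 h with water allowed. Compounds were given orally as a suspension in 0.5% w/v CMC in water, and controls received CMC alone. After 30 min, 0.1 mL of 1% carrageenan in saline was injected subplantar into the right hind paw and saline into the left. Paw thickness was measured by caliper. % inhibition = [(VR−VL)control − (VR−VL)treated]/(VR−VL)control; one-way ANOVA.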
A general note: Carrageenan injected into the paw causes an acute inflammation.

Data set [2] relates to Rattus norvegicus. Briefly: Antiinflammatory activity against albino rat assessed as inhibition of carrageenan-induced paw edema at 0.28 mmol/kg, po administered 30 mins prior to carrageenan challenge measured after 2 hrs relative to control. In kind it is functional. In a few lines:
as §1

Data set [3] relates to Rattus norvegicus. In words: Antiinflammatory activity against albino rat assessed as inhibition of carrageenan-induced paw edema at 0.28 mmol/kg, po administered 30 mins prior to carrageenan challenge measured after 3 hrs relative to control. In kind it is functional. The procedure, abridged:
as §1

In data set [4] the test system is Rattus norvegicus. Briefly: Antiinflammatory activity against albino rat assessed as inhibition of carrageenan-induced paw edema at 0.28 mmol/kg, po administered 30 mins prior to carrageenan challenge measured after 4 hrs relative to control. In kind it is functional. The procedure, abridged: as §1
For data set [5], the system named is Rattus norvegicus. Briefly: Antiinflammatory activity against albino rat assessed as inhibition of carrageenan-induced paw edema at 0.28 mmol/kg, po administered 30 mins prior to carrageenan challenge measured after 5 hrs relative to control. In kind it is functional. In a few lines:
as §1

Data set [6] deals with Rattus norvegicus. In words: Antiinflammatory activity against albino rat assessed as inhibition of carrageenan-induced paw edema at 0.28 mmol/kg, po administered 30 mins prior to carrageenan challenge measured after 3 hrs relative to indomethacin. The class given is functional. Also on record: scale not given: the % may be the effect or the level left.
Data set [7] deals with Rattus norvegicus. In words: Antiinflammatory activity against albino rat assessed as inhibition of carrageenan-induced paw edema at 0.28 mmol/kg, po administered 30 mins prior to carrageenan challenge measured after 3 hrs relative to celecoxib. The class given is functional. Also on record: scale not given: the % may be the effect or the level left.
The test system of data set [8] is Rattus norvegicus. Briefly: Gastric toxicity in rat assessed as ulcer index at 0.28 mmol/kg, po. In kind it is organism-based. The conditions noted are these: in vivo.
In data set [9] the target is T1, Prostaglandin G/H synthase 1 (Ovis aries, UniProt P05979).
T1 sequence (P05979 whole entry): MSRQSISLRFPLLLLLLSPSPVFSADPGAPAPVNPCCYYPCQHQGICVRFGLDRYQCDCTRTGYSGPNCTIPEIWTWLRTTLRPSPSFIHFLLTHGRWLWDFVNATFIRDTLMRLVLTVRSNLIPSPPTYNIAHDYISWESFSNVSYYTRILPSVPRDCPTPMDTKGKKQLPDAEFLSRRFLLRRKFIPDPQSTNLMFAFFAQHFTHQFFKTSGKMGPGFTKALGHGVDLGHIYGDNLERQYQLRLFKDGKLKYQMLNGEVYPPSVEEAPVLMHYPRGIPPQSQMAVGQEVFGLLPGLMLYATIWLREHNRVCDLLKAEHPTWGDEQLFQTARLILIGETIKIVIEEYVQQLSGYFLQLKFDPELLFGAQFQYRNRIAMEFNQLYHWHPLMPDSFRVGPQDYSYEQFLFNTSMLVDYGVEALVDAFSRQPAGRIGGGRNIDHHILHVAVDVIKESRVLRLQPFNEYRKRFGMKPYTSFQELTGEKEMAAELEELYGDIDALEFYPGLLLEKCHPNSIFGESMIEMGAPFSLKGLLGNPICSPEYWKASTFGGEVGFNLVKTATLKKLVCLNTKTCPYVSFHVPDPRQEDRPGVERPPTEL
In words: Inhibition of ovine COX1 using ADHP as substrate after 20 mins by fluorescence assay. In a few lines:
(§2)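 Ovine COX-1 or human recombinant COX-2 was preincubated 20 min at room temperature with a range of compound concentrations in 100 mM Tris-HCl pH 8.0, heme and ADHP. Arachidonic acid was then added for 2 min at room temperature, and resorufin fluorescence was read. IC50 came from the dose-response curve (triplicate determinations). Selectivity index = COX-1 IC50/COX-2 IC50.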

The target of data set [10] is T2, Prostaglandin G/H synthase 2 (Homo sapiens, UniProt P35354).
T2 sequence (P35354 whole entry): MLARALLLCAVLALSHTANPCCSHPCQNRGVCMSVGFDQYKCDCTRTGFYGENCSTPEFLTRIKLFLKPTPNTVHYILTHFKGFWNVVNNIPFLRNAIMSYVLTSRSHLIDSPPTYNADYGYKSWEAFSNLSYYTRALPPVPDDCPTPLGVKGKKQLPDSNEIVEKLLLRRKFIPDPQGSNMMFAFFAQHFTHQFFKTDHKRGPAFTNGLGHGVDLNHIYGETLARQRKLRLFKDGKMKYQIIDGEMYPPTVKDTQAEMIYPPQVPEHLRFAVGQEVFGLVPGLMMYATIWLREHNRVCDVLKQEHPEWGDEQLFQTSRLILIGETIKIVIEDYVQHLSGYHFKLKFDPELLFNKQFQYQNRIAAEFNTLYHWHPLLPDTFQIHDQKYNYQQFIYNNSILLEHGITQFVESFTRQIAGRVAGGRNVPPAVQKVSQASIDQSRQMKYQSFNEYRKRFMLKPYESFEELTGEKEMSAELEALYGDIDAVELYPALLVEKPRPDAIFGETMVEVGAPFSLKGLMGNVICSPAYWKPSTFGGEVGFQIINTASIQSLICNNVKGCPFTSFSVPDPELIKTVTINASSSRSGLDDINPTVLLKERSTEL
In words: Inhibition of human recombinant COX2 using ADHP as substrate after 20 mins by fluorescence assay. In a few lines: as §2

The nature of data set [11]: Selectivity index, ratio of IC50 for ovine COX1 to IC50 for human recombinant COX2. In a few lines: as §2

SMILES strings stand for the structures.

Take `Cc1ccc(NC(=O)c2nc(-c3ccccc3)n(-c3ccc(S(N)(=O)=O)cc3)n2)cc1`: the inhibition in vivo at 280 µmol/kg in data set [1] was found to be 40%; in data set [2] it was 47%; in data set [3], 76%; in data set [4] it was 71%; in [5], 65%. For the same compound, the Activity in [6] came out at 96%; in data set [7] it was 110%. For the same compound, the UI in data set [8] amounted to 1. Also, the IC50 in data set [9] turned out to be 516 µM; in [10], 1.9 µM. In data set [11], the Ratio IC50 is 271.

By inhibition in vivo is commonly meant the drop in the measured response relative to a control, in per cent. In general, IC50 refers to the concentration needed to halve the response being measured.
